Reference: ChEMBL document CHEMBL4689842, “EUbOPEN Chemogenomics Library wave 1” (2021)

Assays:
HEK-293T = experiment: Incucyte cell viability with HEK293T; format: toxicity, cell-based; details: human, 10 µM, compound concentration 10 uM; further: filed as whole numbers so only -1 and 0 and 1 occur
U2OS = experiment: Multiplex assay against U2OS; format: toxicity, cell-based; details: human
Method in brief: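 Phenotypes for tubulin, mitochondrial mass and membrane permeability are expressed as per cents of healthy-nucleus cells. Cells were stained live at seeding with Hoechst33342, BioTracker Green Microtubule Cytoskeleton Dye, MitoTracker Red and Annexin V Alexa Fluor 680, then imaged after compound addition on a CQ1 microscope at 37°C and 5% CO2. Machine-learning gating in CellPathfinder separated Hoechst high-intensity objects from normal cells, divided normal cells by nuclear state (healthy, pyknosed, fragmented) and divided pyknosed cells into mitotic or apoptotic.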

[1] = 12 h, 1 µM, compound concentration 1 uM, replicate 1
[2] = 12 h, 1 µM, compound concentration 1 uM, replicate 2
[3] = 12 h, 10 µM, compound concentration 10 uM, replicate 1
[4] = 12 h, 10 µM, compound concentration 10 uM, replicate 2
[5] = 24 h, 1 µM, compound concentration 1 uM, replicate 1
[6] = 24 h, 1 µM, compound concentration 1 uM, replicate 2
[7] = 24 h, 10 µM, compound concentration 10 uM, replicate 1
[8] = 24 h, 10 µM, compound concentration 10 uM, replicate 2

CCOc1cc(N2CCC(O)CC2)ccc1Nc1ncc2c(n1)N(C1CCCC1)CCC(=O)N2C
Growth Rate (HEK-293T; 0 h, replicate number 1, timepoint 0 hours): 0 | Growth Rate (HEK-293T; 0 h, replicate number 2, timepoint 0 hours): 1 | Growth Rate (HEK-293T; 12 h, replicate number 2, timepoint 12 hours): 1 | Growth Rate (HEK-293T; 18 h, replicate number 1, timepoint 18 hours): 1 | Growth Rate (HEK-293T; 24 h, replicate number 1, timepoint 24 hours): 0 | Population Apoptotic (%) (U2OS; [1]): 46% | Population Fragmented Nuclei (%) (U2OS; [1]): 5% | Population Healthy Nuclei (%) (U2OS; [1]): 86% | Population Hoechst High Intensity Objects (%) (U2OS; [1]): 4% | Population Membrane Permeable-Phenotype (%) (U2OS; [1]): 16% | Population Mitochondria Different-Phenotype (%) (U2OS; [1]): 14% | Population Mitotic Cells (%) (U2OS; [1]): 53% | Population Normal (%) (U2OS; [1]): 95% | Population Pyknosed Nuclei (%) (U2OS; [1]): 8% | Population Tubulin-Different-Phenotype (%) (U2OS; [1]): 18% | Population Apoptotic (%) (U2OS; [2]): 50% | Population Fragmented Nuclei (%) (U2OS; [2]): 8% | Population Healthy Nuclei (%) (U2OS; [2]): 89% | Population Hoechst High Intensity Objects (%) (U2OS; [2]): 7% | Population Membrane Permeable-Phenotype (%) (U2OS; [2]): 18% | Population Mitochondria Different-Phenotype (%) (U2OS; [2]): 16% | Population Mitotic Cells (%) (U2OS; [2]): 50% | Population Normal (%) (U2OS; [2]): 92% | Population Pyknosed Nuclei (%) (U2OS; [2]): 2% | Population Tubulin-Different-Phenotype (%) (U2OS; [2]): 17% | Population Apoptotic (%) (U2OS; [3]): 27% | Population Fragmented Nuclei (%) (U2OS; [3]): 4% | Population Healthy Nuclei (%) (U2OS; [3]): 89% | Population Hoechst High Intensity Objects (%) (U2OS; [3]): 1% | Population Membrane Permeable-Phenotype (%) (U2OS; [3]): 5% | Population Mitochondria Different-Phenotype (%) (U2OS; [3]): 24% | Population Mitotic Cells (%) (U2OS; [3]): 72% | Population Normal (%) (U2OS; [3]): 98% | Population Pyknosed Nuclei (%) (U2OS; [3]): 5% | Population Tubulin-Different-Phenotype (%) (U2OS; [3]): 28% | Population Apoptotic (%) (U2OS; [4]): 33% | Population Fragmented Nuclei (%) (U2OS; [4]): 7% | Population Healthy Nuclei (%) (U2OS; [4]): 90% | Population Hoechst High Intensity Objects (%) (U2OS; [4]): 8% | Population Membrane Permeable-Phenotype (%) (U2OS; [4]): 7% | Population Mitochondria Different-Phenotype (%) (U2OS; [4]): 33% | Population Mitotic Cells (%) (U2OS; [4]): 66% | Population Normal (%) (U2OS; [4]): 91% | Population Pyknosed Nuclei (%) (U2OS; [4]): 2% | Population Tubulin-Different-Phenotype (%) (U2OS; [4]): 27% | Population Fragmented Nuclei (%) (U2OS; [5]): 7% | Population Healthy Nuclei (%) (U2OS; [5]): 87% | Population Hoechst High Intensity Objects (%) (U2OS; [5]): 2% | Population Membrane Permeable-Phenotype (%) (U2OS; [5]): 8% | Population Mitochondria Different-Phenotype (%) (U2OS; [5]): 17% | Population Normal (%) (U2OS; [5]): 97% | Population Tubulin-Different-Phenotype (%) (U2OS; [5]): 18% | Population Apoptotic (%) (U2OS; [6]): 60% | Population Fragmented Nuclei (%) (U2OS; [6]): 10% | Population Healthy Nuclei (%) (U2OS; [6]): 85% | Population Hoechst High Intensity Objects (%) (U2OS; [6]): 6% | Population Membrane Permeable-Phenotype (%) (U2OS; [6]): 11% | Population Mitochondria Different-Phenotype (%) (U2OS; [6]): 20% | Population Mitotic Cells (%) (U2OS; [6]): 40% | Population Normal (%) (U2OS; [6]): 93% | Population Pyknosed Nuclei (%) (U2OS; [6]): 4% | Population Tubulin-Different-Phenotype (%) (U2OS; [6]): 20% | Population Apoptotic (%) (U2OS; [7]): 44% | Population Fragmented Nuclei (%) (U2OS; [7]): 3% | Population Healthy Nuclei (%) (U2OS; [7]): 93% | Population Hoechst High Intensity Objects (%) (U2OS; [7]): 1% | Population Membrane Permeable-Phenotype (%) (U2OS; [7]): 5% | Population Mitochondria Different-Phenotype (%) (U2OS; [7]): 22% | Population Mitotic Cells (%) (U2OS; [7]): 55% | Population Normal (%) (U2OS; [7]): 98% | Population Pyknosed Nuclei (%) (U2OS; [7]): 3% | Population Tubulin-Different-Phenotype (%) (U2OS; [7]): 24% | Population Apoptotic (%) (U2OS; [8]): 20% | Population Fragmented Nuclei (%) (U2OS; [8]): 9% | Population Healthy Nuclei (%) (U2OS; [8]): 87% | Population Hoechst High Intensity Objects (%) (U2OS; [8]): 7% | Population Membrane Permeable-Phenotype (%) (U2OS; [8]): 2% | Population Mitochondria Different-Phenotype (%) (U2OS; [8]): 24% | Population Mitotic Cells (%) (U2OS; [8]): 80% | Population Normal (%) (U2OS; [8]): 92% | Population Pyknosed Nuclei (%) (U2OS; [8]): 2% | Population Tubulin-Different-Phenotype (%) (U2OS; [8]): 38%
